Laboratory results from ChEMBL document CHEMBL3745621, “Synthesis and evaluation of gallocyanine dyes as potential agents for the treatment of Alzheimer's disease and related neurodegenerative tauopathies” (Eur J Med Chem, 2016).
pIC50: −log10 of the molar value. Calls of active or inactive are those of the source. The rule behind the calls is not given here.

Columns and labels:
[1] = Cytotoxicity against mouse primary cortical neurons assessed as viable cells at 10 uM after 24 hrs by MTT assay; format: cell-based, Cerebral cortex neuron; conditions: for viability at 24 h, 10 µM: primary cortical neurons, read-out: Activity
Summary of the method: (§1)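 Primary mouse cortical neurons seeded at 25,000 or 15,000 cells/well and grown 6 days at 37 °C, 5% CO2. Test compound was then added in fresh medium (final DMSO 0.1%) for 24 h at 37 °C. MTT (2.5 mg/ml in PBS) was added for 4 h. Formazan was extracted with isopropanol/HCl and absorbance read at 545 nm. Read-out is % viable cells.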

[2] = Cytotoxicity against mouse primary cortical neurons assessed viable cells at 100 uM after 24 hrs by MTT assay; format: cell-based, Cerebral cortex neuron; conditions: for viability at 24 h, 100 µM: primary cortical neurons, read-out: Activity; summary of the method: as §1
[3] = biological target: T1, Dickkopf-related protein 1 (Mus musculus, UniProt O54908); assay: Inhibition of mouse DKK1 assessed as inhibition of DKK1-alkaline phophatase binding to LRP5 transfected in HEK293 cells; format: cell-based
T1 sequence (O54908 whole entry): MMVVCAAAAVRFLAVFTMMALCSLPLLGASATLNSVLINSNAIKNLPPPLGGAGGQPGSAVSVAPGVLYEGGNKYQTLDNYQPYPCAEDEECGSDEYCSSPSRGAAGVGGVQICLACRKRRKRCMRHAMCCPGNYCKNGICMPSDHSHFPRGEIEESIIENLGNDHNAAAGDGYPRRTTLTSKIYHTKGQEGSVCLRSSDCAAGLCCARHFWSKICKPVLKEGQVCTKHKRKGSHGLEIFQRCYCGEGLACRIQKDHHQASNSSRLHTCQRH

[4] = biological target: Dickkopf-related protein 1/Low-density lipoprotein receptor-related protein 6 (Homo sapiens) (UniProt O94907+O75581); assay: Inhibition of DKK1/LRP6 (unknown origin) expressed in HEK293 cells assessed as inhibition of DKK1/LRP6 interaction at 100 uM after 2 hrs by immunofluorescence method; format: cell-based
Summary of the method: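 HEK-293 cells stably overexpressing LRP6, sub-confluent, incubated 2 h at 4 °C with DKK1 conditioned medium plus compound or DMSO. Fixed in 3% paraformaldehyde, blocked in PBS/0.1% BSA, stained with rabbit anti-DKK1 and Alexa488 secondary; DAPI nuclei. Surface DKK1 fluorescence quantified over 750 cells as % DKK1 binding; three independent experiments in duplicate.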

[5] = biological target: Dickkopf-related protein 1/Lrp6 (Mus musculus) (UniProt O54908+O88572); assay: Inhibition of DKK1-LRP6 interactions in mouse cortical neurons assessed as inhibition of prostaglandinJ2-induced tau phosphorylation at Ser396 residue at 10 uM for 1 hr by western bloting
Summary of the method: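 Primary mouse cortical neurons treated 1 h at 37 °C with 20 µM PGJ2 plus compound or DMSO. Lysed at 4 °C in Tris/NaCl/EDTA/Triton buffer, pH 7.6, with protease and phosphatase inhibitors; protein measured by Bradford. SDS-PAGE western blot probed with anti-pSer396 tau (1:1000, overnight, 4 °C) and anti-actin; ECL detection. Densitometry normalized to actin; three independent experiments, mean SD.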

Chain of Dickkopf-related protein 1/Lrp6 (Mus musculus) (O88572 whole entry, looked up, one chain of several): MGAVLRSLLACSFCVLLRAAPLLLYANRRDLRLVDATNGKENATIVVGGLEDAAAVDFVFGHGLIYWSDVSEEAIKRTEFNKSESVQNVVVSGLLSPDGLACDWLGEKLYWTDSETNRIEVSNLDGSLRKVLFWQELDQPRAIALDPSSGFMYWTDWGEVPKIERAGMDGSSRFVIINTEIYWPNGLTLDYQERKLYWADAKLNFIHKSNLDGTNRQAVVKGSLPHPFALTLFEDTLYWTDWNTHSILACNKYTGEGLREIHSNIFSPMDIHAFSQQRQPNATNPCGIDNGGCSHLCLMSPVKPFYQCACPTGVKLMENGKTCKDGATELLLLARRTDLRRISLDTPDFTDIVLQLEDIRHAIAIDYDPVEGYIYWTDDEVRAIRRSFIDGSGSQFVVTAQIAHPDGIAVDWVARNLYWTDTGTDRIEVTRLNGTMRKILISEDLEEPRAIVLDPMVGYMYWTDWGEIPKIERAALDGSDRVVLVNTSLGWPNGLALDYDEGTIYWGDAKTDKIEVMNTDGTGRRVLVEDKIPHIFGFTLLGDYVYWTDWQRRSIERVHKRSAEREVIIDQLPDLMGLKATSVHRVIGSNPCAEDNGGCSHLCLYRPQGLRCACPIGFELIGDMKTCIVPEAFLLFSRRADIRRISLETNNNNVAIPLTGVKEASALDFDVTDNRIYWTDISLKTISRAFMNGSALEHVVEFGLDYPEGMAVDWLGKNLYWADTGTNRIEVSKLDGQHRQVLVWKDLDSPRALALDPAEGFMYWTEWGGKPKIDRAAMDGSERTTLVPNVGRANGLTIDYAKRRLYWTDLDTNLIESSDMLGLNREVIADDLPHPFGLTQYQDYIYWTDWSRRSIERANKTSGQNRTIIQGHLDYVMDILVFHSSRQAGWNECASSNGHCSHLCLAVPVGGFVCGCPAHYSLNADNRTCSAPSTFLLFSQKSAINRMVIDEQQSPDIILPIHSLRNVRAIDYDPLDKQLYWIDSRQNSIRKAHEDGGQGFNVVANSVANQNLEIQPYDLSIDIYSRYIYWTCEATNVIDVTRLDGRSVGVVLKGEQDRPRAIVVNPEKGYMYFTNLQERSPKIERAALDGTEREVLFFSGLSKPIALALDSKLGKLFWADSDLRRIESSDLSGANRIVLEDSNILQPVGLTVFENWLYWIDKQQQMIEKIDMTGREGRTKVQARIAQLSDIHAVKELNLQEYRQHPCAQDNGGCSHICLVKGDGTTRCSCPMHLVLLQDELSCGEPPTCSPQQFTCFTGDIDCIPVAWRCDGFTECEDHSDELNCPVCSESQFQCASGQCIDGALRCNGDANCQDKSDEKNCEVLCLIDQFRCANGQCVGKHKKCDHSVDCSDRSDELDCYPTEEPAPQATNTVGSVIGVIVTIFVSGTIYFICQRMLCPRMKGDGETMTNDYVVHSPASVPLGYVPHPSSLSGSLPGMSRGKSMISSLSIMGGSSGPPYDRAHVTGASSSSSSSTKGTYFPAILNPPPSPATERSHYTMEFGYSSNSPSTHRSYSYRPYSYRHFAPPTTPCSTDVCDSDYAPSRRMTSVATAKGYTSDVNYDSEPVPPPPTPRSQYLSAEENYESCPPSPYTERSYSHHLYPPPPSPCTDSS
Chain of Dickkopf-related protein 1/Low-density lipoprotein receptor-related protein 6 (Homo sapiens) (O75581 20-1613 partner limits assumed): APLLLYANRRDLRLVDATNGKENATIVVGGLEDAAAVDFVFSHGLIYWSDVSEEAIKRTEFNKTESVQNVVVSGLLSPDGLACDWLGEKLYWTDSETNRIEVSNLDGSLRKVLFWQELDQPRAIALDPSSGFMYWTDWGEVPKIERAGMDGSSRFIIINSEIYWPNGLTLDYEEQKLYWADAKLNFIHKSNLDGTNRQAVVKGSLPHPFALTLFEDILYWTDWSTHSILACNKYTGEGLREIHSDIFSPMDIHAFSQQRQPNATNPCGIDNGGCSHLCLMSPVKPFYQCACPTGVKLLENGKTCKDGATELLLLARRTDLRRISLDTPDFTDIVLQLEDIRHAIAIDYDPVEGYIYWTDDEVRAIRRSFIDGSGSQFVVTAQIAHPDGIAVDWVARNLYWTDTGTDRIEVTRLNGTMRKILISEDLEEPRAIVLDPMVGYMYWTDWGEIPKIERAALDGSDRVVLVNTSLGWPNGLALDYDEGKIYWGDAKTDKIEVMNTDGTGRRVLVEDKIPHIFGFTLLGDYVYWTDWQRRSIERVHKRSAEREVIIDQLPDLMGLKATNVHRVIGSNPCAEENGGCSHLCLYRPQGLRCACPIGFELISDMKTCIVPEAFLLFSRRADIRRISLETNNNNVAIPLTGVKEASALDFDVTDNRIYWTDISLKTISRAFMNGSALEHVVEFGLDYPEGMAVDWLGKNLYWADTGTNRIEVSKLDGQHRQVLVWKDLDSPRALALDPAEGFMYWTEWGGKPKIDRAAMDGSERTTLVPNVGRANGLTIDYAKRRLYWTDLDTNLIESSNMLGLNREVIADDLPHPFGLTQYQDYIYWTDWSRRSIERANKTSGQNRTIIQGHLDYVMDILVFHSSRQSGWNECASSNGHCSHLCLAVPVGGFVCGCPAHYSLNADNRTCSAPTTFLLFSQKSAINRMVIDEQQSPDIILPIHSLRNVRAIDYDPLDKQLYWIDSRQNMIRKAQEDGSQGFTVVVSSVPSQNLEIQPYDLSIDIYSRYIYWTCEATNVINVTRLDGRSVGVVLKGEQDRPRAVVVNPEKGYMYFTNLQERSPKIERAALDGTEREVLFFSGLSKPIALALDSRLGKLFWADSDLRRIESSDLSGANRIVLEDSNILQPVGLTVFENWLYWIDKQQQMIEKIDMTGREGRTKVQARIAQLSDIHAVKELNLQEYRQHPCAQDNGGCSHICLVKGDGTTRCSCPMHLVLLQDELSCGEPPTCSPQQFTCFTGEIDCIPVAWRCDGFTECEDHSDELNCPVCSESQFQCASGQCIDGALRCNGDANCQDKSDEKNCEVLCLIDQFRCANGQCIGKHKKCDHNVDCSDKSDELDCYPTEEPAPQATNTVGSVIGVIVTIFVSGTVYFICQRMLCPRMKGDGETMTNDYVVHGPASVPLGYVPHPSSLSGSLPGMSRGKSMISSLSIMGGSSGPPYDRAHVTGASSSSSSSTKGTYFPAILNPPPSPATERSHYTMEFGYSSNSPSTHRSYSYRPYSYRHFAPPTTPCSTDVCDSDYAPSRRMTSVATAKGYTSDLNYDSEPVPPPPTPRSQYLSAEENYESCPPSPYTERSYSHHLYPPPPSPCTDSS
Chain of Dickkopf-related protein 1/Low-density lipoprotein receptor-related protein 6 (Homo sapiens) (O94907 32-266 limits assumed): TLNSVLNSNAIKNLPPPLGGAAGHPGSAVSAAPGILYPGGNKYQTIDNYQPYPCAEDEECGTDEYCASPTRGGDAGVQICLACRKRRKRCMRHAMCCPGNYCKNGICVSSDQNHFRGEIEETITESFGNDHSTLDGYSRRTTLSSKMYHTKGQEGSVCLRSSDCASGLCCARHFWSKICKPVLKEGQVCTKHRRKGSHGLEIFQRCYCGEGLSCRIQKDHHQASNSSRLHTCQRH

Structure (SMILES) | pIC50 [3] | inhibition [4] | inhibition [5] | Activity ([1]; cerebral cortex neuron, 24 h, 10 µM) [%] | Activity ([2]; cerebral cortex neuron, 24 h, 100 µM) [%] | viability at 24 h, 10 µM [1] [%] | viability at 24 h, 100 µM [2] [%]
CN(C)c1ccc2nc3c(C(=O)O)cc(=O)c(O)c-3oc2c1 [listing 1 of 3 here] |  |  |  | 100 | 100 |  | 
CN(C)c1ccc2nc3c(C(=O)O)cc(=O)c(O)c-3oc2c1 [listing 2 of 3 here] | 5.52 |  |  |  |  | 100 | 100
CN(C)c1ccc2nc3c(O)cc(=O)cc-3oc2c1 |  | Active |  |  |  | 100 | 100
CCOC(=O)c1cc(O)c(O)c(O)c1 [ETHYLGALLATE] |  | Active |  |  |  | 100 | 100
Cc1cc(=O)cc2oc3cc(N(C)C)ccc3nc1-2 |  | Active |  |  |  | 100 | 100
CN(C)c1ccc2nc3c(C(=O)OCc4ccccc4)cc(=O)c(O)c-3oc2c1 |  | Active | Active |  |  | 100 | 100
CN(C)c1ccc2nc3ccc(=O)c(O)c-3oc2c1 |  | Active | Active |  |  | 100 | 100
CN(C)c1ccc2nc3c(C(=O)O)cc(=O)c(O)c-3oc2c1 [listing 3 of 3 here] |  | Active | Active |  |  |  | 
CC(C)OC(=O)c1cc(=O)c(O)c2oc3cc(N(C)C)ccc3nc1-2 |  | Active | Active |  |  | 100 | 100

Second part, led by results:

pIC50 [3] | inhibition [4] | inhibition [5] | Structure (SMILES) | Activity ([1]; cerebral cortex neuron, 24 h, 10 µM) [%] | Activity ([2]; cerebral cortex neuron, 24 h, 100 µM) [%] | viability at 24 h, 10 µM [1] [%] | viability at 24 h, 100 µM [2] [%]
 | Active |  | CCCCOC(=O)c1cc(O)c(O)c2oc3cc(=[N+](C)C)ccc-3nc12 |  |  | 100 | 100
 | Active | Active | CCOC(=O)c1cc(=O)c(O)c2oc3cc(N(C)C)ccc3nc1-2 |  |  | 100 | 100
 | Active | Active | COC(=O)c1cc(=O)c(O)c2oc3cc(N(C)C)ccc3nc1-2 |  |  | 100 | 100
 | Active |  | CCCN(CCC)c1ccc2nc3c(C(=O)OC)cc(=O)c(O)c-3oc2c1 |  |  | 100 | 100
 | Active |  | CCCCCCOC(=O)c1cc(O)c(O)c2oc3cc(=[N+](C)C)ccc-3nc12 |  |  | 100 | 100
 | Active |  | CCCCOC(=O)c1cc(=O)c(O)c2oc3cc(N(CCC)CCC)ccc3nc1-2 |  |  | 100 | 100
 | Active |  | COCCOC(=O)c1cc(O)c(O)c2oc3cc(=[N+](C)C)ccc-3nc12 |  |  | 100 | 100
 | Active | Active | CCCCCCOC(=O)c1cc(=O)c(O)c2oc3cc(N(C)C)ccc3nc1-2 |  |  | 100 | 100
 | Active | Active | COCCOC(=O)c1cc(=O)c(O)c2oc3cc(N(C)C)ccc3nc1-2 |  |  | 100 | 100
 | Active |  | CCOC(=O)c1cc(O)c(O)c2oc3cc(=[N+](C)C)ccc-3nc12 |  |  | 100 | 100
 | Active | Active | CCCCOC(=O)c1cc(=O)c(O)c2oc3cc(N(C)C)ccc3nc1-2 |  |  | 100 | 100
